Laboratory results published in ChEMBL document CHEMBL4052615, “Discovery of 4-amino-3-arylsulfoquinolines, a novel non-acetylenic chemotype of metabotropic glutamate 5 (mGlu5) receptor negative allosteric modulators” (Eur J Med Chem, 2017).

The molecules below were run against Metabotropic glutamate receptor 5 (Homo sapiens, UniProt P41594) (assay: Displacement of [3H]M-MPEP from mGluR5 (unknown origin) at 1 uM measured after 60 mins relative to control).
Method in brief: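 Rat cerebrocortical membranes or membranes from A18 cells expressing human mGlu5a, incubated with [³H]M-MPEP and test compound at 1 µM in 50 mM Tris pH 7.6 with 2 mM MgCl₂ and 2 mM CaCl₂, 60 min at 25°C. Non-specific binding was taken with […]. Result is % displacement, run in duplicate or triplicate.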

Metabotropic glutamate receptor 5, sequence (P41594 21-1212 limits assumed): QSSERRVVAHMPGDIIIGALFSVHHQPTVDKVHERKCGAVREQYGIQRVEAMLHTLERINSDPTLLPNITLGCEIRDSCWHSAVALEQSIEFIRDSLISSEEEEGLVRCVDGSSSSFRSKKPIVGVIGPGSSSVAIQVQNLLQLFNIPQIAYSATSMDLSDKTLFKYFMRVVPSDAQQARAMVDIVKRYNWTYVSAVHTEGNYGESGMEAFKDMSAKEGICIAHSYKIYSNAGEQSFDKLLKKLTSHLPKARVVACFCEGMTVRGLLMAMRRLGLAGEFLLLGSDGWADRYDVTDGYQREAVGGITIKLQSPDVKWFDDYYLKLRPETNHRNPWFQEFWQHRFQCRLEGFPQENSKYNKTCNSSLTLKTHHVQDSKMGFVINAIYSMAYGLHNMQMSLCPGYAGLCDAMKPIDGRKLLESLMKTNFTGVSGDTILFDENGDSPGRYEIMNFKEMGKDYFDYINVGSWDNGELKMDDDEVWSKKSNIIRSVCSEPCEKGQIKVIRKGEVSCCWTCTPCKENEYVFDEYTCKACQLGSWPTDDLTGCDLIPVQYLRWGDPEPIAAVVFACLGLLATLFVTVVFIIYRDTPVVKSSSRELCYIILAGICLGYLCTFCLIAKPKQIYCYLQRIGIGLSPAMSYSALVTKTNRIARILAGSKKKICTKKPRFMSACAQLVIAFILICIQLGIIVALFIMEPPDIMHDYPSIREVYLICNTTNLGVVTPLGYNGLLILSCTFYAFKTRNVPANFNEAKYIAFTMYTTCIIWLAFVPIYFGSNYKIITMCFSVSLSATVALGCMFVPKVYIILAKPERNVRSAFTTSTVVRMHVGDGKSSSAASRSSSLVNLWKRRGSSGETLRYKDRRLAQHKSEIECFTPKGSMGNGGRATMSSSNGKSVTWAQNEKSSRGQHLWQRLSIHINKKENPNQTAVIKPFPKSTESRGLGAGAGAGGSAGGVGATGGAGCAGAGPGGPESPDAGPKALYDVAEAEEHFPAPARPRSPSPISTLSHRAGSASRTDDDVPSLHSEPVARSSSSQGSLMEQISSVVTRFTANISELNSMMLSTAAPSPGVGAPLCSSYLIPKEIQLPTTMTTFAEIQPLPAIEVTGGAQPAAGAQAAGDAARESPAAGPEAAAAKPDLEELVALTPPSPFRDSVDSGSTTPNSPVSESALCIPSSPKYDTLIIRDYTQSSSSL

Point of comparison: `COc1ccc(S(=O)(=O)c2cnc3c(F)cccc3c2N2CCC(C)CC2)cc1`, inhibition 67%. Against it:
- COc1ccc(S(=O)(=O)c2cnc3ccc(F)cc3c2N2CCC(C)CC2)cc1 — higher, 85%
- COc1ccc(S(=O)(=O)c2cnc3cc(Cl)ccc3c2N2CCOCC2)cc1 — lower, 41%
- Cc1cc(C)cc(S(=O)(=O)c2cnc3ccc(C)cc3c2N2CCOCC2)c1 — lower, 47%
- Cc1ccc(S(=O)(=O)c2cnc3ccc(Cl)cc3c2N2CCOCC2)cc1 — higher, 84%
- Cc1ccc(S(=O)(=O)c2cnc3c(F)cccc3c2N2CCOCC2)cc1F — higher, 73%
- COc1ccc2ncc(S(=O)(=O)c3ccc(C)c(F)c3)c(N3CCOCC3)c2c1 — lower, 4%
- O=S(=O)(c1ccc(F)cc1)c1cnc2ccc(Cl)cc2c1N1CCOCC1 — lower, 6%
- Cc1cc(C)cc(S(=O)(=O)c2cnc3cc(F)ccc3c2N2CCC(C)CC2)c1 — higher, 80%
- COc1ccc2ncc(S(=O)(=O)c3ccc(F)cc3)c(N3CCOCC3)c2c1 — lower, 7%
- CC1CCN(c2c(S(=O)(=O)c3ccc(C#N)cc3)cnc3c(F)cccc23)CC1 — higher, 86%
- COCC1CCN(c2c(S(=O)(=O)c3ccc(F)cc3)cnc3cc(F)ccc23)CC1 — higher, 76.1%
- Cc1ccc2ncc(S(=O)(=O)c3ccc(C)c(F)c3)c(N3CCOCC3)c2c1 — lower, 33%
- O=S(=O)(c1cc(Cl)cc(Cl)c1)c1cnc2cc(F)ccc2c1N1CCOCC1 — higher, 74%
- Cc1cc(C)cc(S(=O)(=O)c2cnc3cc(F)ccc3c2N2CCOCC2)c1 — lower, 58%
- N#Cc1cccc(S(=O)(=O)c2cnc3ccc(F)cc3c2N2CCOCC2)c1 — lower, 25%
- Cc1ccc(S(=O)(=O)c2cnc3cc(Cl)ccc3c2N2CCC(C)CC2)cc1 — higher, 94%
- COc1ccc(S(=O)(=O)c2cnc3ccc(Cl)cc3c2N2CCC(C)CC2)cc1Cl — lower, 46%
- COc1ccc2ncc(S(=O)(=O)c3ccc(C#N)cc3)c(N3CCOCC3)c2c1 — lower, 2%
- N#Cc1ccc(S(=O)(=O)c2cnc3c(F)cccc3c2N2CCOCC2)cc1 — lower, 6%
- O=S(=O)(c1cccc(F)c1)c1cnc2c(F)cccc2c1N1CCOCC1 — lower, 23%
- Cc1ccc2ncc(S(=O)(=O)c3ccc(Cl)c(Cl)c3)c(N3CCC(C)CC3)c2c1 — higher, 82%
- CC1CCN(c2c(S(=O)(=O)c3cccc(C#N)c3)cnc3ccc(Cl)cc23)CC1 — higher, 90%
- O=S(=O)(c1ccc(F)c(F)c1)c1cnc2cc(F)ccc2c1N1CCOCC1 — lower, 56%
- Cc1ccc(S(=O)(=O)c2cnc3cc(F)ccc3c2N2CCOCC2)cc1C — higher, 74%
- CN1CCN(c2c(S(=O)(=O)c3ccccc3)cnc3ccccc23)CC1 — lower, 7.7%
- Cc1ccc(S(=O)(=O)c2cnc3c(F)cccc3c2N2CCC(C)CC2)cc1 — higher, 93%
- O=S(=O)(c1cc(F)cc(F)c1)c1cnc2ccc(Cl)cc2c1N1CCOCC1 — lower, 7%
- COc1ccc2ncc(S(=O)(=O)c3ccc(OC)c(Cl)c3)c(N3CCOCC3)c2c1 — lower, 9%
- O=S(=O)(c1ccc(F)cc1)c1cnc2cc(F)ccc2c1N1CCOCC1 — lower, 29%
- Cc1ccc(S(=O)(=O)c2cnc3ccc(Cl)cc3c2N2CCOCC2)cc1F — lower, 23%
- O=S(=O)(c1cc(F)cc(F)c1)c1cnc2ccc(F)cc2c1N1CCOCC1 — lower, 3%
- CC1CCN(c2c(S(=O)(=O)c3cc(Cl)cc(Cl)c3)cnc3ccc(F)cc23)CC1 — higher, 69%
- Cc1ccc(S(=O)(=O)c2cnc3c(F)cccc3c2N2CCOCC2)cc1 — lower, 23%
- COc1ccc2ncc(S(=O)(=O)c3ccc(C)c(Cl)c3)c(N3CCOCC3)c2c1 — lower, 28%
- CC1CCN(c2c(S(=O)(=O)c3cc(F)cc(F)c3)cnc3cc(F)ccc23)CC1 — higher, 77 to 77.2%
- O=S(=O)(c1cc(Cl)cc(Cl)c1)c1cnc2ccc(F)cc2c1N1CCOCC1 — lower, 17%
- CC1CCN(c2c(S(=O)(=O)c3ccc(F)cc3)cnc3cc(F)ccc23)CC1 — higher, 74.5 to 75%
- O=S(=O)(c1ccccc1)c1cnc2ccc(F)cc2c1N1CCOCC1 — higher, 81%
- CC1CCN(c2c(S(=O)(=O)c3ccccc3)cnc3cc(F)ccc23)CC1 — higher, 87%
- CC1CCN(c2c(S(=O)(=O)c3ccccc3)cnc3ccc(F)cc23)CC1 — lower, 40%
- O=S(=O)(c1ccc(Cl)c(Cl)c1)c1cnc2c(F)cccc2c1N1CCOCC1 — higher, 86%
- Cc1ccc2ncc(S(=O)(=O)c3ccc(F)cc3)c(N3CCC(C)CC3)c2c1 — higher, 90%
- COc1ccc(S(=O)(=O)c2cnc3cc(F)ccc3c2N2CCOCC2)cc1 — lower, 23%
- CCN1CCN(c2c(S(=O)(=O)c3ccccc3)cnc3ccccc23)CC1 — lower, 1.7%
- Cc1ccc2ncc(S(=O)(=O)c3ccc(C)c(Cl)c3)c(N3CCC(C)CC3)c2c1 — higher, 91%
- Cc1ccc2ncc(S(=O)(=O)c3cccc(Cl)c3)c(N3CCOCC3)c2c1 — lower, 44%
- COc1ccc(S(=O)(=O)c2cnc3cc(Cl)ccc3c2N2CCC(C)CC2)cc1 — higher, 79%
- CC1CCN(c2c(S(=O)(=O)c3ccc(F)c(Cl)c3)cnc3cc(Cl)ccc23)CC1 — higher, 94%
- Cc1ccc2ncc(S(=O)(=O)c3cccc(Cl)c3)c(N3CCC(C)CC3)c2c1 — higher, 91%
- Cc1ccc(S(=O)(=O)c2cnc3ccc(C)cc3c2N2CCC(C)CC2)cc1 — higher, 82%
- Cc1ccc2ncc(S(=O)(=O)c3cccc(F)c3)c(N3CCOCC3)c2c1 — lower, 10%
- CC1CCN(c2c(S(=O)(=O)c3ccc(F)c(Cl)c3)cnc3c(F)cccc23)CC1 — higher, 95%
- CC1CCN(c2c(S(=O)(=O)c3ccc(F)cc3)cnc3cc(Cl)ccc23)CC1 — higher, 91%
- O=S(=O)(c1ccc(Cl)cc1)c1cnc2ccc(Cl)cc2c1N1CCOCC1 — lower, 15%
- Cc1ccc(S(=O)(=O)c2cnc3ccc(F)cc3c2N2CCC(C)CC2)cc1F — higher, 86%
- Cc1ccc2ncc(S(=O)(=O)c3ccccc3)c(N3CCC(C)CC3)c2c1 — the same, 67%
- COc1ccc2ncc(S(=O)(=O)c3cccc(Cl)c3)c(N3CCC(C)CC3)c2c1 — lower, -3%
- COCC1CCN(c2c(S(=O)(=O)c3cccc(F)c3)cnc3cc(F)ccc23)CC1 — higher, 70.5%
- O=S(=O)(c1ccccc1)c1cnc2ccccc2c1Nc1ccccc1 — lower, 3.6%
- CC1CCN(c2c(S(=O)(=O)c3ccc(C#N)cc3)cnc3ccc(Cl)cc23)CC1 — lower, 31%
- Cc1ccc(S(=O)(=O)c2cnc3ccc(Cl)cc3c2N2CCC(C)CC2)cc1C — higher, 84%
- O=S(=O)(c1ccc(Cl)cc1)c1cnc2c(F)cccc2c1N1CCOCC1 — lower, 52%
- O=S(=O)(c1cccc(F)c1)c1cnc2cc(Cl)ccc2c1N1CCOCC1 — lower, 32%
- COc1ccc(S(=O)(=O)c2cnc3cc(F)ccc3c2N2CCC(C)CC2)cc1OC — higher, 83%
- COc1ccc2ncc(S(=O)(=O)c3cc(F)cc(F)c3)c(N3CCC(C)CC3)c2c1 — lower, 30%
- Cc1ccc(S(=O)(=O)c2cnc3ccc(Cl)cc3c2N2CCC(C)CC2)cc1F — higher, 68%
- Cc1ccc(S(=O)(=O)c2cnc3ccc(F)cc3c2N2CCOCC2)cc1Cl — higher, 69%
- CC1CCN(c2c(S(=O)(=O)c3ccc(Cl)cc3)cnc3cc(Cl)ccc23)CC1 — higher, 91%
- N#Cc1ccc(S(=O)(=O)c2cnc3cc(F)ccc3c2N2CCOCC2)cc1 — lower, 4%
- O=S(=O)(c1ccc(Cl)c(Cl)c1)c1cnc2ccc(Cl)cc2c1N1CCOCC1 — lower, 63%
- CC1CCN(c2c(S(=O)(=O)c3cccc(Cl)c3)cnc3cc(Cl)ccc23)CC1 — higher, 92%
- COc1ccc2ncc(S(=O)(=O)c3ccc(F)cc3)c(N3CCC(C)CC3)c2c1 — lower, 27%
